Test results as given in ChEMBL document CHEMBL2417545, “6-methoxy-7-benzofuranoxy and 6-methoxy-7-indolyloxy analogues of 2-[2-(2,6-Dimethoxyphenoxy)ethyl]aminomethyl-1,4-benzodioxane (WB4101):1 discovery of a potent and selective α1D-adrenoceptor antagonist” (J Med Chem, 2013).

Columns and labels:
[1] = target: T1, Adrenergic receptor alpha-2 (Rattus norvegicus, UniProt P22086+P19328+P22909); experiment: Antagonist activity at alpha-2 adrenoreceptor in Sprague-Dawley rat prostatic vas deferens assessed as reversal of clonidine-inhibited twitch responses of field-stimulated prostatic portion of vas deferens after 30 mins by Schild plot analysis; format: tissue-based
T1 sequence (P22086 whole entry): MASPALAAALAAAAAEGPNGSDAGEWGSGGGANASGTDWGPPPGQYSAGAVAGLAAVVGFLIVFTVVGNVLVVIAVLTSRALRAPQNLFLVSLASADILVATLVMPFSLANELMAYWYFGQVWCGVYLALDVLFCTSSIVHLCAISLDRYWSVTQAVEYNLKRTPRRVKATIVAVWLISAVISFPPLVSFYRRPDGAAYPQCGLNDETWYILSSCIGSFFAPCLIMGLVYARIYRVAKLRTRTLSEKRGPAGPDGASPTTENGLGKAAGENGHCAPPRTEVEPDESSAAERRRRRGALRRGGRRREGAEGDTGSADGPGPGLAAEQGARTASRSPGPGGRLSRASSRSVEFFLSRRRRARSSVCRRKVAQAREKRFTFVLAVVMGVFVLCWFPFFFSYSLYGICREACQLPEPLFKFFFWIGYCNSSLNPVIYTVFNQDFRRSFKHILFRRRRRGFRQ
T1 sequence (P19328 whole entry): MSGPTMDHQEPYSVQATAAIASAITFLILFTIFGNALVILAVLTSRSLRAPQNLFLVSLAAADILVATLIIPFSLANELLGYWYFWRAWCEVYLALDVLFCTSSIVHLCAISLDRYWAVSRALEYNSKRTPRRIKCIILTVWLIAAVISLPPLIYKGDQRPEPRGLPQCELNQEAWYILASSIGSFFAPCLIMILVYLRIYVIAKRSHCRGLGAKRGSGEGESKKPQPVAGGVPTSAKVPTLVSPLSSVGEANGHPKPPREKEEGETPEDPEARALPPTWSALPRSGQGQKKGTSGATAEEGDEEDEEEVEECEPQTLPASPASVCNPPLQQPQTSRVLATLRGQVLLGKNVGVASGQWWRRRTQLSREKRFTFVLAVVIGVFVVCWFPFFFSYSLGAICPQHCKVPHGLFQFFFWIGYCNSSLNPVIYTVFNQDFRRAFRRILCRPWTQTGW
T1 sequence (P22909 whole entry): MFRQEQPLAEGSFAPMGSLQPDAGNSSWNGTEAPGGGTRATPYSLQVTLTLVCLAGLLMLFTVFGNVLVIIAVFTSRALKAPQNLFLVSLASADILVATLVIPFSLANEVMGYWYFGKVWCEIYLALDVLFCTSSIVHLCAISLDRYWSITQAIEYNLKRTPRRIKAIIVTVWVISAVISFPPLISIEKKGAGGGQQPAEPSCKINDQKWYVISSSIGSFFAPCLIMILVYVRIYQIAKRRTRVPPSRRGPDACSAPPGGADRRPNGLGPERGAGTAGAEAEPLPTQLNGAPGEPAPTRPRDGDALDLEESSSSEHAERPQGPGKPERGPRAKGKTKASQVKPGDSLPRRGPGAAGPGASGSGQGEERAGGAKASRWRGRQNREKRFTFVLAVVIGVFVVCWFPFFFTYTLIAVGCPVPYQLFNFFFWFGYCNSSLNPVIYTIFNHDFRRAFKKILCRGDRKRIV
Method in brief: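 Prostatic vas deferens in bath with propranolol 1 μM and desipramine 0.01 μM throughout. A cumulative clonidine control curve was run, then a second curve after 30 min antagonist equilibration. pA₂ from Schild plot of log(DR−1) vs log[antagonist], at least three antagonist concentrations, 3−5 repeats each.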

[2] = target: T2, Alpha-1D adrenergic receptor (Rattus norvegicus, UniProt P23944); experiment: Antagonist activity at alpha-1D adrenoreceptor in Sprague-Dawley rat thoracic aorta assessed as inhibition of noradrenaline-induced tissue contraction after 30 mins by Schild plot analysis; settings: read-out: pA2 (converted)
T2 sequence (P23944 whole entry): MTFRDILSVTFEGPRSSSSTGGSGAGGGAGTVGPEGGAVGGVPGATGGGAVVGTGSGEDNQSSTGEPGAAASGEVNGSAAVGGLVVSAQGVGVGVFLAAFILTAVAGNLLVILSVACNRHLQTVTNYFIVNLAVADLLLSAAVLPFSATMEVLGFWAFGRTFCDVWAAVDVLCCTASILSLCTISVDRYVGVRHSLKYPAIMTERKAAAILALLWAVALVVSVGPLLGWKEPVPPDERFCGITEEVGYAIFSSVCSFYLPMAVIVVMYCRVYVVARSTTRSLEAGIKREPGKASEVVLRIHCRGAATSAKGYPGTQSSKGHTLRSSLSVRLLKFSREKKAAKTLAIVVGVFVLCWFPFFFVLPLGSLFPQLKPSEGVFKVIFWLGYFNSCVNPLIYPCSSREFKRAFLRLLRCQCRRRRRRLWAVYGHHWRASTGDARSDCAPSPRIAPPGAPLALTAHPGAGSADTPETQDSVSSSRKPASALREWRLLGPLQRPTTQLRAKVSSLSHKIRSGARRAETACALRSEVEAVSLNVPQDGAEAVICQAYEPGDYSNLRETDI
Method in brief: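 Endothelium-denuded helicoid aortic strips, about 1.5 cm, with denudation confirmed by absent acetylcholine relaxation. Strips were equilibrated ≥1 h at 1 g tension and cumulative (−)-noradrenaline curves recorded, the first two discarded and the third taken as control; a fourth followed 30 min antagonist equilibration. pA₂ from Schild plot, 3−5 repeats per concentration.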

[3] = target: T3, Alpha-1A adrenergic receptor (Rattus norvegicus, UniProt P43140); experiment: Antagonist activity at alpha-1A adrenoreceptor in Sprague-Dawley rat prostate assessed as inhibition of noradrenaline-induced tissue contraction after 30 mins by Schild plot analysis; design: species or system Prostate gland; settings: read-out: pA2 (converted)
T3 sequence (P43140 whole entry): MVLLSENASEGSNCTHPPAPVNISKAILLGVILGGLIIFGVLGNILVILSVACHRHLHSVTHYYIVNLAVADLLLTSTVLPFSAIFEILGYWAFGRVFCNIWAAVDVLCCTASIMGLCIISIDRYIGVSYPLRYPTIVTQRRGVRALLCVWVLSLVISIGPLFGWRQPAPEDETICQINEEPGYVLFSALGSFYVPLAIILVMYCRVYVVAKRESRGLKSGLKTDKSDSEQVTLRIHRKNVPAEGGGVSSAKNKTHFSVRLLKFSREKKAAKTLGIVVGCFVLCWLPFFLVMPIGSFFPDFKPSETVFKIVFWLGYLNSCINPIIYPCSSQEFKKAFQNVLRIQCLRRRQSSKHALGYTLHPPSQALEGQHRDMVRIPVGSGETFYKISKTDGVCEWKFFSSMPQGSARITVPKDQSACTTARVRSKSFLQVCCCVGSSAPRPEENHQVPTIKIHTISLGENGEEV
Method in brief: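 Isolated prostatic portion of vas deferens from 200−250 g rats, in gassed (95% O₂/5% CO₂) physiological salt solution at pH 7.4 with desipramine 0.01 μM. Cumulative isotonic (−)-noradrenaline curves were run at 30 min intervals, the first discarded and the second taken as control, then a third after 30 min with antagonist. pA₂ from Schild plot, at least three antagonist concentrations, each tested 3−5 times.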

Question: For COc1ccc2ccoc2c1OCCNC[C@H]1COc2ccccc2O1.Cl, which pA2 [1] is on record?
Answer: The pA2 was 6.55.

Question: And the Kb [2]?
Answer: Its Kb is 0.977 nM.

Question: And the Kb [3]?
Answer: Its Kb is 1.95 nM.

Question: Which pA2 [1] does the source give for COc1ccc2cc[nH]c2c1OCCNC[C@H]1COc2ccccc2O1 here?
Answer: The pA2 was 6.09.

Question: What about the Kb [2] of the same compound?
Answer: Its Kb is 3.02 nM.

Question: And the Kb [3]?
Answer: Its Kb is 13.2 nM.

Question: COc1ccc2c(c1OCCNC[C@H]1COc3ccccc3O1)OCC2.Cl was tested. Which pA2 [1] did it give?
Answer: Its pA2 is 6.63.

Question: What about the Kb [2] of the same compound?
Answer: The Kb was 0.263 nM.

Question: And the Kb [3]?
Answer: The Kb was 13.2 nM.

Question: What does the source list for COc1ccc2c(c1OCCNC[C@H]1COc3ccccc3O1)NCC2.Cl.Cl?
Answer: pA2 [1]: 6.05; Kb [2]: 2.4 nM; Kb [3]: 3.63 nM
